According to the array DNA melting data of Ke et al. (doi:10.1101/2024.01.08.574731):

What was measured:
[1] = folding enthalpy; higher = less favourable; fluorescence melt of hairpins on a sequencing array, two-state fit; conditions: sodium 0.088 M
Procedure, shortened: (§1)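 Folding enthalpy and melting temperature come from bootstrapped two-state fits to Cy3 fluorescence of library hairpins carrying annealed Cy3 and quencher oligos on a sequenced MiSeq flow cell. Imaging was done in 50 mM Na-HEPES pH 8.0, 25 mM NaCl, stepping by 2.5 °C up to 60 °C, and signals were normalised to pre-quench Cy3 and to control constructs. Results of four replicates were combined by inverse variance, and fitted temperatures were raised by 9.35 °C to match UV melts.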

[2] = melting temperature; fluorescence melt of hairpins on a sequencing array, two-state fit, raised by 9.35 °C to match UV melts; conditions: sodium 0.088 M
Procedure, shortened: as §1

Sequence	folding enthalpy [1] [kcal/mol]	Tm [2] [°C]
GGTACCGAAAGGTCGACC ((((((....)))..)))	-13.6	36.5
GCCTGGCGAAAGCATGGC (((..((....))..)))	-23.7	60.4
GGTGAACGAAAGTTGACC (((.(((....))).)))	-30.4	48.9
GATGACGAAAGTCATC ((((((....))))))	-36.3	67.4
GATCAGCGAACTGATC ((((((....))))))	-34.4	49.3
GCTGGGGGAAACCCTGGC ((..(((....)))..))	-23.4	49.1
GCCTGGGGAAACCCGGGC (((.(((....))).)))	-39.2	64.6
GACAGTGGAAACACTGCC (.(((((....))))).)	-14.5	46
GTATACGAAAGTAAATAC ((((((....)))..)))	-14.8	27.7
GATTAGGCGAAAGCCATC (((..(((....))))))	-8.82	23.4
GCACTCGAAAGAGCCTGC ((((((....)))..)))	-12.9	27.8
GGATTCGGAAACGAACCC ((.((((....)))).))	-25.6	45.6
GGTTGCGGAAACGCAGCC ((.((((....)))).))	-39.2	63.5
GTCCCCGAAAGGGCGAC ((((((....))).)))	-20.8	52.7
GGCATTGGAAACAGTGTC (.((.((....)).)).)	-17	31.9
GATCCCCAAGGGATC ((((((...))))))	-30.9	58.9
GCCTTCGAAAGAAAAGGC ((((((....)))..)))	-27.7	45.7
GCATAGCGAAAGCTGCGC ((..(((....)))..))	-21	61.3
GCATTCGGAAACGAACGC ((.((((....)))).))	-37.2	46.7
GAATGTGGAAACATATTC ((((.((....)).))))	-33.2	35.1
GTGTCCGAAAGGATACAC ((((((....)))..)))	-18.7	49
GTTGACCGAAAGGTAAC (((.(((....))))))	-16.4	38.1
GTTGCTGGAAACAGCAGC (.(((((....))))).)	-26.3	54.5

Sequence	folding enthalpy [1] [kcal/mol]	Tm [2] [°C]
GTACACTCGAAAGAGTAC (((..(((....))))))	-13.8	29.4
GGTCCCGAAAGGGTGACC ((((((....)))..)))	-19.6	48
GTGCACCGAAAGGTCCAC (((.(((....))).)))	-27.3	45.2
GAGCAGAAATGCTC (((((....)))))	-29.8	53.6
GATCATTCGATGATC ((((((...))))))	-35.8	47.2
GTCGCTCGAAAGAGGAC (((.(((....))))))	-18.1	45.4
GTGGTAGGAAACTACCGC (.(((((....))))).)	-32.5	52.5
GCAACGGGAAACCGTTAC (.(((((....))))).)	-13.3	38.6
GCAAGCGAAAGCTGTTGC ((((((....)))..)))	-15.7	45.9
CCATCGAAAGATGG (((((....)))))	-23.3	60.5
GATGCTGGAAACAGTGTC ((..(((....)))..))	-26.2	37.8
GATCTATGGTAGATC ((((((...))))))	-28.9	36.9
GATCGTCTAGACGATC ((((((....))))))	-37.2	59.7
GACATACCGAAAGGTGTC (((..(((....))))))	-18.2	41.3
GATCGACTCATCGATC ((((((....))))))	-41.7	51.8
CGCCGTCGGAAACGAGCG (((..(((....))))))	-28.4	50.3
GTCCAAGCGAAAGCTGAC (((..(((....))))))	-14.4	41.4
GAGCCAGGAAACTGGCCC (.(((((....))))).)	-11.3	45.8
GGCCCTGGAAACAGGACC ((.((((....)))).))	-35.3	51
GCATAAGGAAACCTATGC (((((.(....).)))))	-27.1	39.2
GGTCTGGGAAACCAGGTC (..((((....))))..)	-14.3	34.9
GCCCGCGAAAGCGCTGGC ((((((....)))..)))	-16.5	58.5
GCGTCAGGAAACTGGTGC ((..(((....)))..))	-27.1	41.6

Sequence	folding enthalpy [1] [kcal/mol]	Tm [2] [°C]
GTGGTGGGAAACCGCTAC ((.(.((....)).).))	-19.3	46.7
CGGACGGAAACGTGGCCG ((((((....)))..)))	-25.7	44.1
GTGGGAGGAAACTTCCAC ((((.((....)).))))	-41.1	49.2
GCTCTCGAAAGAGATAGC ((((((....)))..)))	-22.6	41.8
CCAGAGAAATCTGG (((((....)))))	-19.2	44.4
GCGTCGGCGAAAGCCCGC (((..(((....))))))	-17	58.7
GCAGAGAAATCTGC (((((....)))))	-23.1	50.6
GACGTTGGAAACAACATC ((.((((....)))).))	-16.8	32.4
GTTACTGGAAACAGTAAC (((((((....)))))))	-60.8	54.1
GAATCACGAAAGTGCTTC (((.(((....))).)))	-20.8	38.5
GCCGCACGAAAGTGGGC (((.(((....))))))	-20.9	62.8
GCCTTGGAAACAAGGC ((((((....))))))	-34.6	67.8
GGATCGTCGAAAGACTCC (((..(((....))))))	-11.8	28.9
GGCCTCGAAAGAGTGGCC ((((((....)))..)))	-36.6	54.4
GACAACGAAAGTTACGTC ((((((....)))..)))	-12.5	30.6
GAAGAACCGAAAGGTTTC (((..(((....))))))	-11.5	33
GCAGAGCGAAAGCACCGC ((.(.((....)).).))	-14.2	45.4
GTGCAGGGAAACCTGCGC (.(((((....))))).)	-26.2	58.9
GTCTTTCGAAAGAACGAC (((.(((....))).)))	-40.9	41
GCACGTGGAAACACATGC (((.(((....))).)))	-31.9	45.1
GATCAGTGGCCTGATC ((((((....))))))	-36	50.6
GGTACCGGAAACGGTACC (((((((....)))))))	-30.5	69
GATTGAGGAAACCCAATC (((((.(....).)))))	-29.2	35.1
